The experiment addresses Monoacylglycerol lipase ABHD6 (Mus musculus) (UniProt Q8R2Y0). Nature of the experiment: oral in vivo ABHD6 inhibition in mouse liver, late-stage follow-up, in vivo study for DAGLb inhibitor project, gel-based competitive ABPP, fluorescence, powder samples (AID 624077). Conditions: C57BL mice oral dosing, stronger effect = higher value. The method in brief:
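Test system: C57BL mouse liver membranes, ABHD6 | Doses: Oral 10, 5, 1 mg/kg | Schedule: 4 h oral dose-to-liver-harvest, 30 min 37 °C probe labelling | Signal: SDS-PAGE followed by in-gel fluorescence scanning | Read-out basis: Percent ABHD6 inhibition from band integrated optical density versus vehicle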

Setting [1] is: measured here: ABHD6 inhibition at 1 mg/kg.
Setting [2] is: measured here: ABHD6 inhibition at 5 mg/kg.

The values below come from PubChem BioAssay AID624077 (The Scripps Research Institute Molecular Screening Center, 2012).

As usually defined, the inhibition is the drop in the measured response relative to a control, in per cent.

The structures appear in SMILES notation.

Sequence of Monoacylglycerol lipase ABHD6 (Mus musculus) (Q8R2Y0 whole entry, looked up): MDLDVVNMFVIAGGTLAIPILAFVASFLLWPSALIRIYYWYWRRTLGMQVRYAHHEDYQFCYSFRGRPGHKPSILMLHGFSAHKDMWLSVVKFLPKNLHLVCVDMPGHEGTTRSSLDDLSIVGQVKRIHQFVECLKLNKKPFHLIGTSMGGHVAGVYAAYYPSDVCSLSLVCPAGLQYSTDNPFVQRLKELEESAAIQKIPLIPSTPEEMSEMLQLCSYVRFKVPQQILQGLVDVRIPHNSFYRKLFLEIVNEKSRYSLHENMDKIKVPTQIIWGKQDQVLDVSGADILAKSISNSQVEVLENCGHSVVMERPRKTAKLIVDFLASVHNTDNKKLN

On to `COc1ccccc1-c1ccc(-c2cn(C(=O)N3CCCCC3Cc3ccccc3)nn2)cc1` (centres undefined), for which the inhibition was 100%. Under setting [1], the inhibition came out at 90%. The inhibition under setting [2] was found to be 100%.
For `COc1ccc(-c2ccc(-c3cn(C(=O)N4CCCCC4c4ccccc4)nn3)cc2)cc1` (centres undefined), the inhibition was 100%. The same compound had an inhibition under setting [1] of 70%. For the same compound, the inhibition under setting [2] turned out to be 80%.
On the same counts, the results for `O=C(N1CCCCC1Cc1ccccc1)n1cc(-c2ccc(-c3ccccc3)cc2)nn1` (centres undefined) are 100%, 100% and 100%.
